Source: ChEMBL document CHEMBL1150589, “New sesquiterpenoids from the root of Guatteria multivenia” (J Nat Prod, 2002)
Converted amounts (≈) assume the structure as drawn.

Assays:
Candida albicans = experiment: Antimicrobial activity against Candida albicans; assay type: functional, organism-based
In short: (§1)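 Antimicrobial assay run per an earlier method. Both IC50 and MIC were reported in µg/mL. Amphotericin B was the positive control for C. albicans and C. neoformans.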

Cryptococcus neoformans = experiment: Antimicrobial activity against Cryptococcus neoformans; assay type: functional, organism-based; in short: as §1
[1] = Inhibition of Candida albicans secreted aspartic protease
In short: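 SAP inhibition assay run per an earlier method, with IC50 reported in µg/mL. Pepstatin A was the positive control.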

Staphylococcus aureus [2] = experiment: Antimicrobial activity against Staphylococcus aureus; assay type: functional, organism-based; in short: as §1
Staphylococcus aureus [3] = experiment: Antimicrobial activity against methicillin-resistant Staphylococcus aureus; assay type: functional, organism-based

Compound	IC50 (Candida albicans)	IC50 (Cryptococcus neoformans)	MIC (Cryptococcus neoformans)	IC50 [1]	IC50 (Staphylococcus aureus [2])	MIC (Staphylococcus aureus [2])	MIC (Staphylococcus aureus [3])	MIC (Candida albicans)	IC50 (Staphylococcus aureus [3])
C[C@@H]1[C@H](O)[C@@H](C)/C=C/C=C/C=C/C=C/C=C/C=C/C=C/[C@H](O[C@@H]2O[C@H](C)[C@@H](O)[C@H](N)[C@@H]2O)C[C@@H]2O[C@](O)(C[C@@H](O)C[C@@H](O)[C@H](O)CC[C@@H](O)C[C@@H](O)CC(=O)O[C@H]1C)C[C@H](O)[C@H]2C(=O)O [AMPHOTERICIN B]	0.06 µg/mL (≈ 0.0649 µM)	0.3 µg/mL (≈ 0.325 µM)	0.63 µg/mL (≈ 0.682 µM)	–	–	–	–	–	–
COc1ccc2c(c1)C(=O)c1nccc3cc4c(c-2c13)OCO4 [ATHEROSPERMIDINE]	–	–	–	45 µg/mL (≈ 147 µM)	–	–	–	–	–
O=C(O)c1cn(C2CC2)c2cc(N3CCNCC3)c(F)cc2c1=O [CIPROFLOXACIN]	–	–	–	–	0.07 µg/mL (≈ 0.211 µM)	0.39 µg/mL (≈ 1.18 µM)	3.13 µg/mL (≈ 9.45 µM)	–	–
O=C1c2ccccc2-c2c3c(cc4ccnc1c24)OCO3 [LIRIODENINE]	3.5 µg/mL (≈ 12.7 µM)	2 µg/mL (≈ 7.27 µM)	12.5 µg/mL (≈ 45.4 µM)	–	2 µg/mL (≈ 7.27 µM)	3.13 µg/mL (≈ 11.4 µM)	3.13 µg/mL (≈ 11.4 µM)	6.25 µg/mL (≈ 22.7 µM)	2 µg/mL (≈ 7.27 µM)
CC(C)CC(=O)N[C@H](C(=O)N[C@H](C(=O)N[C@@H](CC(C)C)[C@@H](O)CC(=O)N[C@@H](C)C(=O)N[C@@H](CC(C)C)[C@@H](O)CC(=O)O)C(C)C)C(C)C [PEPSTATIN]	–	–	–	0.006 µg/mL (≈ 0.00875 µM)	–	–	–	–	–
